{"data": "Assay results pooled from the literature", "FGFR1 V561M": "Fibroblast growth factor receptor 1 (FGFR1, Homo sapiens, UniProt P11362, V561M)", "FGFR1": "Fibroblast growth factor receptor 1 (FGFR1, Homo sapiens, UniProt P11362)"}
{"Compound": "C=CC(=O)Nc1cc(Nc2nccc(Nc3cc(Cl)c(F)cc3C(C)(C)O)n2)c(OC)cc1N1CC[C@@H](N(C)C)C1", "target": "FGFR1 V561M", "assay": "enzyme activity, inhibitor", "setting": "1 µM", "quantity": "inhibition", "result": "1%"}
{"Compound": "COc1cc2ncnc(Nc3ccc(Oc4ccccc4)c(C)c3C)c2cc1OC", "target": "FGFR1", "assay": "enzyme activity, inhibitor", "setting": "1 µM", "quantity": "inhibition", "result": "-2%"}
{"Compound": "CC/C(=N\\NC(=O)NCc1cccc(O)c1)c1ccc(O)c(C)c1O", "target": "FGFR1", "assay": "enzyme activity, inhibitor", "setting": "0.1 µM", "quantity": "inhibition", "result": "6.1%"}
{"Compound": "Oc1ccc(-c2nc(-c3ccncc3)c(-c3ccc(F)cc3)[nH]2)cc1", "target": "FGFR1", "assay": "cell-free assay", "setting": "0.5 µM", "quantity": "remaining signal", "result": "86.8%"}
{"Compound": "COc1cc(/C=C/C(=O)c2ccc(NC3=C(Cl)C(=O)c4ccccc4C3=O)cc2)cc(OC)c1OC", "target": "FGFR1", "assay": "enzyme activity, inhibitor, ADP detection", "setting": "1 µM", "quantity": "inhibition", "result": "> 70%"}
{"Compound": "Cc1cc(NC(=O)c2cccc3cc(-c4cccc5[nH]nc(N)c45)ccc23)ccc1F", "target": "FGFR1 V561M", "assay": "enzyme activity, inhibitor", "setting": "0.1 µM", "quantity": "activity vs control", "result": "92%"}
{"Compound": "Cc1cc(NC(=O)c2cccc(S(F)(F)(F)(F)F)c2)cc(-n2ccn3nc(-c4cccnc4)cc23)c1", "target": "FGFR1", "assay": "cell-free assay, competition with immobilised ligand", "setting": "1 µM", "quantity": "remaining binding", "result": "100%"}
{"Compound": "C[S+]([O-])c1ccc(-c2nc(-c3ccncc3)c(-c3ccc(F)cc3)[nH]2)cc1 (stereo not drawn)", "target": "FGFR1", "assay": "cell-free assay", "setting": "0.5 µM", "quantity": "remaining signal", "result": "90.7%"}
{"Compound": "CNCc1ccccc1-c1csc([C@H](C)Nc2nc(C)nc3cc(OC)c(OC)cc23)c1", "target": "FGFR1", "assay": "cell-free assay, competition with immobilised ligand", "setting": "1 µM", "quantity": "remaining binding", "result": "100%"}
{"Compound": "CNC(=O)c1cc(Oc2ccc(NC(=O)Nc3ccc(Cl)c(C(F)(F)F)c3)cc2)ccn1", "target": "FGFR1", "assay": "enzyme activity, inhibitor", "setting": "0.3 µM", "quantity": "inhibition", "result": "69%"}
{"Compound": "CCCS(=O)(=O)Nc1ccc(F)c(C(=O)c2c[nH]c3ncc(-c4ccc(Cl)cc4)cc23)c1F", "target": "FGFR1", "assay": "enzyme activity, inhibitor", "setting": "1 µM", "quantity": "inhibition", "result": "< 10%"}
{"Compound": "CCC(=N\\O)/C(C)=C/c1ccc(F)cc1", "target": "FGFR1", "assay": "cell-free assay, competition with immobilised ligand", "setting": "1 µM", "quantity": "remaining binding", "result": "100%"}
{"Compound": "N#CCCc1ccc2c(c1)-c1[nH]c3ccc([N+](=O)[O-])cc3c1CC(=O)N2", "target": "FGFR1", "assay": "cell-free assay", "setting": "0.5 µM", "quantity": "remaining signal", "result": "91.9%"}
{"Compound": "CC(=O)N1CCC(c2ccc(C(=O)NC3=NCCN3)cc2C(F)(F)F)CC1", "target": "FGFR1", "assay": "cell-free assay, competition with immobilised ligand", "setting": "1 µM", "quantity": "remaining binding", "result": "100%"}
{"Compound": "CN(c1nccc(-c2cnn3ncccc23)n1)C1CC1", "target": "FGFR1", "assay": "binding", "setting": "1 µM", "quantity": "remaining binding", "result": "75%"}
{"Compound": "COc1cc(/C=C/C(=O)CC(=O)/C=C/c2ccc(O)c(OC)c2)ccc1O", "target": "FGFR1", "assay": "enzyme activity, inhibitor", "setting": "1 µM", "quantity": "activity vs control", "result": "102%"}
{"Compound": "Cc1cc(C)c(-n2ccn3nc(-c4cccnc4)cc23)cc1NC(=O)c1cc(C#N)cc(S(F)(F)(F)(F)F)c1", "target": "FGFR1", "assay": "cell-free assay, competition with immobilised ligand", "setting": "0.1 µM", "quantity": "remaining binding", "result": "85.5%"}
{"Compound": "CN(c1ncccc1CNc1nc(Nc2ccc3c(c2)CC(=O)N3)ncc1C(F)(F)F)S(C)(=O)=O", "target": "FGFR1", "assay": "enzyme activity, inhibitor", "setting": "1 µM", "quantity": "inhibition", "result": "80.1%"}
{"Compound": "Cn1cc(Cl)c2c(Oc3c(F)cc(Nc4cc(Cl)nc(N)n4)cc3F)ccnc21", "target": "FGFR1", "assay": "cell-free assay, competition with immobilised ligand", "setting": "0.1 µM", "quantity": "remaining binding", "result": "100%"}
{"Compound": "CCN(CC)CCNC(=O)c1c(C)[nH]c(/C=C2\\C(=O)Nc3ccc(F)cc32)c1C", "target": "FGFR1", "assay": "cell-free assay", "setting": "0.5 µM", "quantity": "remaining signal", "result": "66.1%"}
{"Compound": "CC(C)(O)c1cncc(-c2nc3ccc(F)cc3n2C2CC2)c1", "target": "FGFR1", "assay": "cell-free assay, competition with immobilised ligand", "setting": "1 µM", "quantity": "remaining binding", "result": "100%"}
{"Compound": "CCOc1cc(-c2nncn2C)ccc1Nc1ncc2cc(C)nc(NCC(C)(C)C)c2n1", "target": "FGFR1", "assay": "enzyme activity, inhibitor, FRET", "setting": "1 µM", "quantity": "inhibition", "result": "< 15%"}
{"Compound": "Clc1ccc(Nc2nnc(Cc3ccncc3)c3ccccc23)cc1", "target": "FGFR1", "assay": "cell-free assay", "setting": "0.5 µM", "quantity": "remaining signal", "result": "97.2%"}
{"Compound": "Cc1c[nH]c2nccc(Oc3c(F)cc(Nc4cc(Cl)nc(N)n4)cc3F)c12", "target": "FGFR1", "assay": "cell-free assay, competition with immobilised ligand", "setting": "0.1 µM", "quantity": "remaining binding", "result": "100%"}
{"Compound": "COc1cc2nccc(Oc3ccc(NC(=O)c4c5n(n(-c6ccc(F)cc6)c4=O)CCCC5)cc3)c2cc1OC", "target": "FGFR1", "assay": "enzyme activity, inhibitor", "setting": "0.1 µM", "quantity": "inhibition", "result": "-7%"}
{"Compound": "Cc1ccc(NC(=O)c2ccc(C)c(C(F)(F)F)c2)cc1C#Cc1nn(C2CCC(O)CC2)c2ncnc(N)c12 (stereo not drawn)", "target": "FGFR1 V561M", "assay": "cell-free assay", "setting": "10 µM", "quantity": "remaining signal", "result": "40%"}
{"Compound": "C/C=C/C(=O)NCc1ccc(-n2nc3c(=O)[nH]nc(N)c3c2-c2oc3ccc(C)cc3c2C)cc1", "target": "FGFR1", "assay": "enzyme activity, inhibitor, ELISA", "setting": "10 nM", "quantity": "inhibition", "result": "11.1%"}
